For test [1], the target named is T1, Prostaglandin D2 receptor 2 (Homo sapiens, UniProt Q9Y5Y4).
T1 sequence (Q9Y5Y4 whole entry): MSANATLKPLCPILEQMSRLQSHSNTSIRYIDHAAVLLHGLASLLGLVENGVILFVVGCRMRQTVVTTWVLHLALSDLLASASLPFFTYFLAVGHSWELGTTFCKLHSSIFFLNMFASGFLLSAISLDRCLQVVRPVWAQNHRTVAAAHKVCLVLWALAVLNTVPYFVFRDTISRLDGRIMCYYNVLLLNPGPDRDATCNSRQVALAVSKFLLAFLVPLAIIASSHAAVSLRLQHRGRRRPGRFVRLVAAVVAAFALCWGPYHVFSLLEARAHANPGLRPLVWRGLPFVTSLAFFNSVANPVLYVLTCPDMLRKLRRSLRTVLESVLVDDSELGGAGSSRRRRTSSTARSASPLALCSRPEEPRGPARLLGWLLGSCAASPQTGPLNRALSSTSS
Kind of test: Displacement of 3H-PGD2 from human CRTH2 receptor expressed in CHO cells. It counts as cell-based. Summed up:
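Radioligand binding with ³H-PGD₂ on CHO cells stably transfected with human CRTH2. IC50 taken from full 10-point, half-log concentration–response curves, as means of at least two independent experiments.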

For test [2], the target named is T1, Prostaglandin D2 receptor 2. The experiment in a line: Antagonist activity at human CRTH2 receptor expressed in human KB8 cells assessed as inhibition of PGD2-induced increase in intracellular Ca2+ concentration. In kind it is functional, cell-based. The essentials: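 Cells then washed and resuspended in HBSS with 10 mM HEPES pH 7.3 and 1 mM CaCl2 at 2 × 10⁵ cells/100 µl. PGD2-driven Ca²⁺ flux measured.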

The target of test [3] is Prostaglandin G/H synthase 1 (Homo sapiens, UniProt P23219). The experiment in a line: Inhibition of COX-1. The essentials:
(§1)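 Enzyme inhibition assays for COX-1 and COX-2 run by a contract profiling service following the provider's procedures.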

Test [4] addresses T2, Prostaglandin G/H synthase 2 (Homo sapiens, UniProt P35354).
T2 sequence (P35354 whole entry): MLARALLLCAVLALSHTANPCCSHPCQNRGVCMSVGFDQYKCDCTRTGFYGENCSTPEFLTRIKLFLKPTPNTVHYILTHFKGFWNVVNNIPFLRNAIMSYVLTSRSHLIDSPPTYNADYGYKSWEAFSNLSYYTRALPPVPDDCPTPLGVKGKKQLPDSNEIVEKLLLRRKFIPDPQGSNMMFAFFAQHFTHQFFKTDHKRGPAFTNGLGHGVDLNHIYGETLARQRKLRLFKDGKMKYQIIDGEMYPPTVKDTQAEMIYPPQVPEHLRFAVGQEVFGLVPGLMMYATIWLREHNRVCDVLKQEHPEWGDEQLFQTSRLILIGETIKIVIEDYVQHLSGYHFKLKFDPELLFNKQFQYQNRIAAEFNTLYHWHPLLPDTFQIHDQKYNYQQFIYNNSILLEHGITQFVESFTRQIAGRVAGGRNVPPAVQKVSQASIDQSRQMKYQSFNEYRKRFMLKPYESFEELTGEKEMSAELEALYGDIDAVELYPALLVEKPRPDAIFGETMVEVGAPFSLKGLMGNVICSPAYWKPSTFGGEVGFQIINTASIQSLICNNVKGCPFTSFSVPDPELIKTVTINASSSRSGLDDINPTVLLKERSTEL
Kind of test: Inhibition of COX-2. Summed up:
as §1

Test [5] has as its target T3, Prostaglandin D2 receptor (Homo sapiens, UniProt Q13258).
T3 sequence (Q13258 whole entry): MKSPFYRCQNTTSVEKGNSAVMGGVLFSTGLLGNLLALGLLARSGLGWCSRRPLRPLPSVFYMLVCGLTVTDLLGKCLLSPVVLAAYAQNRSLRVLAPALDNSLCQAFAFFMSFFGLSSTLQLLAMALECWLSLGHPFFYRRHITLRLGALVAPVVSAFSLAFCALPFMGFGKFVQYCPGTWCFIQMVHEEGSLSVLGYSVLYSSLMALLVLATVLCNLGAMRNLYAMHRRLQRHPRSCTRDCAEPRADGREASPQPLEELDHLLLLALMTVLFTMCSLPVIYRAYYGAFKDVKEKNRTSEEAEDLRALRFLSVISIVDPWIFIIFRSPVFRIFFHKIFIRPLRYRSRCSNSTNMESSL
The experiment in a line: Inhibition of DP1 prostanoid receptor. The essentials:
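DP1 binding assay run by a contract profiling service following the provider's procedures.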

pIC50: −log10 of the molar value.

Prostaglandin G/H synthase 1, sequence (P23219 whole entry): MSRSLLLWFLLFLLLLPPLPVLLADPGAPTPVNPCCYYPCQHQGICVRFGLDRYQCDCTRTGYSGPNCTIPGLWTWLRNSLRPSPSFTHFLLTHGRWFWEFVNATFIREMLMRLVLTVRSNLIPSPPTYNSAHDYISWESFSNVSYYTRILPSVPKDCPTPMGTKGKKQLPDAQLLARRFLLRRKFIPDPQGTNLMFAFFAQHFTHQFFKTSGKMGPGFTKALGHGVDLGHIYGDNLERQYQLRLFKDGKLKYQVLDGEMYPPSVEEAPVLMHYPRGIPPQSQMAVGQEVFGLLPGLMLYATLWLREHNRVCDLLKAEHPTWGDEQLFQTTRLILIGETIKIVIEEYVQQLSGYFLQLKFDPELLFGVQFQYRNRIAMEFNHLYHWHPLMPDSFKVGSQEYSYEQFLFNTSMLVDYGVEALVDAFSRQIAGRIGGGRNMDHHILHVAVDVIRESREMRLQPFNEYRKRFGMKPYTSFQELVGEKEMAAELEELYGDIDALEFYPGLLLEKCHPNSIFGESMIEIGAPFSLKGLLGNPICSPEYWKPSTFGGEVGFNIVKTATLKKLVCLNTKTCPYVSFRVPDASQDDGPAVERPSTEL

The molecule `CC(=O)Nc1ccc(C(=O)c2ncc(CC(=O)O)c3ccccc23)cc1` showed a negative-log IC50 (pIC50) in test [1] of 6.48.

Take `O=C(O)Cc1cnc(C(=O)c2ccc(NC(=O)c3ccccc3)cc2)c2ccccc12`: the negative-log IC50 (pIC50) in test [1] is 8.10; in test [2], 7.38.

`O=C(O)Cc1cnc(C(=O)c2ccc(NC(=O)C3CCCCC3)cc2)c2ccccc12` had a pIC50 in test [1] of 7.85.

Consider `O=C(O)Cc1cnc(C(=O)c2ccc(NC(=O)c3ccc4ccccc4c3)cc2)c2ccccc12`, for which the pIC50 in test [1] is 8.40.

`O=C(O)Cc1cnc(C(=O)c2ccc(NC(=O)c3cc4ccccc4[nH]3)cc2)c2ccccc12` gave a pIC50 in test [1] of 8.49.

As to `O=C(O)Cc1cnc(C(=O)c2ccc(NC(=O)c3ccncc3)cc2)c2ccccc12`, the pIC50 in test [1] is 7.08.

For the molecule `O=C(O)Cc1cnc(C(=O)c2ccc(NC(=O)c3ncccn3)cc2)c2ccccc12`, the figures for the negative-log IC50 (pIC50) in test [1] and in test [2] were 6.54 and 6.26, respectively.

In test [1], `O=C(O)Cc1cnc(C(=O)c2ccc(NC(=O)c3cccc(Cl)c3)cc2)c2ccccc12` gave a pIC50 of 8.49.

In the case of `O=C(O)Cc1cnc(C(=O)c2ccc(NC(=O)c3ccc(Cl)cc3)cc2)c2ccccc12`, the pIC50 in test [1] was 8.47.

Regarding `O=C(O)Cc1cnc(C(=O)c2ccc(NC(=O)c3ccccc3Cl)cc2)c2ccccc12`, the pIC50 in test [1] is 7.35.

Regarding `O=C(O)Cc1cnc(C(=O)c2ccc(NC(=O)c3ccc(C(F)(F)F)cc3)cc2)c2ccccc12`, the pIC50 in test [1] was 8.31; in test [2], 7.82.

With `COc1ccc(C(=O)Nc2ccc(C(=O)c3ncc(CC(=O)O)c4ccccc34)cc2)cc1`, in test [1], the pIC50 is 8.14.

With `O=C(O)Cc1cnc(C(=O)c2ccc(NC(=O)c3ccc(Cl)c(Cl)c3)cc2)c2ccccc12`, the negative logarithm of the IC50 (pIC50) was 7.72 in test [1], less than 5.00 in test [3], less than 5.00 in test [4] and less than 6.00 in test [5].

Consider `O=C(O)Cc1cnc(C(=O)c2ccc(NC(=O)CCc3ccc(Cl)c(Cl)c3)cc2)c2ccccc12`, for which, in test [1], the negative logarithm of the IC50 (pIC50) was 7.89.

In the case of `O=C(O)Cc1cnc(C(=O)c2ccc(NC(=O)/C=C/c3ccc(Cl)c(Cl)c3)cc2)c2ccccc12`, the pIC50 is 8.40 in test [1] and 7.77 in test [2].

In test [1], `CN(C(=O)c1ccc(Cl)c(Cl)c1)c1ccc(C(=O)c2ncc(CC(=O)O)c3ccccc23)cc1` had a negative-log IC50 (pIC50) of 6.68.

In test [1], `O=C(O)Cc1cnc(C(=O)c2ccc(NCc3ccc(Cl)c(Cl)c3)cc2)c2ccccc12` gave a negative-log IC50 (pIC50) of 8.21.

In turn, `O=C(O)Cc1cnc(C(=O)c2ccc(NS(=O)(=O)c3ccc(Cl)c(Cl)c3)cc2)c2ccccc12` had a pIC50 in test [1] of 6.47.

As for `O=C(O)Cc1cnc(C(=O)c2ccc(OCc3ccc(Cl)c(Cl)c3)cc2)c2ccccc12`, the pIC50 in test [1] was 7.42; in test [2] it was 6.74.

Turning to `O=C(O)Cc1cnc(C(=O)c2ccc(C(=O)Nc3ccc(Cl)c(Cl)c3)cc2)c2ccccc12`, the pIC50 in test [1] was 8.00.

As to `O=C(O)Cc1cnc(C(=O)c2ccc(C(=O)NCCc3ccc(Cl)cc3)cc2)c2ccccc12`, in test [1], the pIC50 is 8.11.

In turn, `CC(C)(C(=O)O)c1cnc(C(=O)c2ccc(C(=O)NCCc3ccc(Cl)cc3)cc2)c2ccccc12` had a negative-log IC50 (pIC50) in test [1] of 6.70.

The molecule `O=C(O)COc1cnc(C(=O)c2ccc(C(=O)NCCc3ccc(Cl)cc3)cc2)c2ccccc12` had a pIC50 in test [1] of 7.60.

The values are drawn from ChEMBL document CHEMBL2021917, “Isoquinoline derivatives as potent CRTH2 receptor antagonists: synthesis and SAR” (Bioorg Med Chem Lett, 2012).
